The text below walks through data of ChEMBL document CHEMBL4396879, “Conjugation of Short Peptides to Dibenzodiazepinone-Type Muscarinic Acetylcholine Receptor Ligands Determines M2R Selectivity” (J Med Chem, 2019).

In experiment [1] the target is T1, Muscarinic acetylcholine receptor M1 (Homo sapiens, UniProt P11229).
T1 sequence (P11229 whole entry): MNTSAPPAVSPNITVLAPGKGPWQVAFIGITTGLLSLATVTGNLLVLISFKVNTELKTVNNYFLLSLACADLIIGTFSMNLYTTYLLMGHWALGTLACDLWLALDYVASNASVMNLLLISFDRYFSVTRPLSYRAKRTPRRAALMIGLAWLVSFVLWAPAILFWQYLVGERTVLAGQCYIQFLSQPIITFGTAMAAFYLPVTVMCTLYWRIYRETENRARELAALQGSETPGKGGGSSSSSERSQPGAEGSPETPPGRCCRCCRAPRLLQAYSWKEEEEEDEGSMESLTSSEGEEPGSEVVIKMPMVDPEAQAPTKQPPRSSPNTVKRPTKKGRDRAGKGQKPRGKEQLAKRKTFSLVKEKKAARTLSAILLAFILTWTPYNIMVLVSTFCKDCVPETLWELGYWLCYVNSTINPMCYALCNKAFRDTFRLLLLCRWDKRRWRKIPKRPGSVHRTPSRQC
The experiment is described as follows: Displacement of [3H]-NMS from human muscarinic M1 receptor expressed in CHO-K9 cells after 3 hrs by microbeta2 scintillation counting method. It counts as cell-based. A digest of the protocol: (§1)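 [3H]NMS competition binding on intact CHO-hMxR cells in L15 medium with 1% BSA, 3 h at 22 ± 1 °C with gentle shaking. [3H]NMS was 0.2 nM (M1, M2, M3), 0.1 nM (M4) or 0.3 nM (M5). […] Cells were lysed in urea/acetic acid/Triton and counted by liquid scintillation. Ki from Cheng-Prusoff. Triplicates, ≥3 experiments.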
Background: Loss of bound radioactivity is the signal in a displacement assay; it reports binding, not function.

In experiment [2] the target is T2, Muscarinic acetylcholine receptor M2 (Homo sapiens, UniProt P08172).
T2 sequence (P08172 whole entry): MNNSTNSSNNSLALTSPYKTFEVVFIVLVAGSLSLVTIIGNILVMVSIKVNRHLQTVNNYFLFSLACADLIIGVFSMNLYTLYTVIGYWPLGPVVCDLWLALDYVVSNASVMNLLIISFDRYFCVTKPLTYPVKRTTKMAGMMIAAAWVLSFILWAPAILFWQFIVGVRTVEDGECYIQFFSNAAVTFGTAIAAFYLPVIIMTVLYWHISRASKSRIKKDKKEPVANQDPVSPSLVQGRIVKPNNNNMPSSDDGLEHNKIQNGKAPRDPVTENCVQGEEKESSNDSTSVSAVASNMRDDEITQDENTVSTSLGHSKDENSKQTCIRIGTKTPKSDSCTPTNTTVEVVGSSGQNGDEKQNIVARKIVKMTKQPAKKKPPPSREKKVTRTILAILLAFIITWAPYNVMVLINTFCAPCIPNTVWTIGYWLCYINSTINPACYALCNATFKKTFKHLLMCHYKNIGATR
The experiment is described as follows: Displacement of [3H]-NMS from human muscarinic M2 receptor expressed in CHO-K9 cells after 3 hrs by microbeta2 scintillation counting method. It counts as cell-based. A digest of the protocol:
as §1

Experiment [3] addresses T3, Muscarinic acetylcholine receptor M4 (Homo sapiens, UniProt P08173).
T3 sequence (P08173 whole entry): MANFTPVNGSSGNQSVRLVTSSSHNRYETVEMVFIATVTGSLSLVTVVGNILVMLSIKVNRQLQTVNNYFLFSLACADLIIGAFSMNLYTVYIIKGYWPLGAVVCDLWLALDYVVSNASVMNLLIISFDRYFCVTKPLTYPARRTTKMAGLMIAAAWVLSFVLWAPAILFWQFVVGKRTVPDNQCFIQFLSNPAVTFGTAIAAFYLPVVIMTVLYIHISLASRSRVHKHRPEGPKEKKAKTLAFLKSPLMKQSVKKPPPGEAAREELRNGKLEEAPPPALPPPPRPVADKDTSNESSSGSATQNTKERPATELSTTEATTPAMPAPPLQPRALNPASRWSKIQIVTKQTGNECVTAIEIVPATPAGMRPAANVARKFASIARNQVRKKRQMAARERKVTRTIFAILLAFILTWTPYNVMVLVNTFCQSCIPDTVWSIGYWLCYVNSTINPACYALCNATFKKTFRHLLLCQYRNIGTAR
Nature of the experiment: Displacement of [3H]-NMS from human muscarinic M4 receptor expressed in CHO-K9 cells after 3 hrs by microbeta2 scintillation counting method. It counts as cell-based. A digest of the protocol: as §1

Experiment [4] addresses Muscarinic acetylcholine receptor M2 and M4 (Homo sapiens) (UniProt P08173+P08172). Nature of the experiment: Selectivity ratio of Ki for human muscarinic M4 receptor expressed in CHO-K9 cells to Ki for human muscarinic M2 receptor expressed in CHO-K9 cells. It counts as cell-based. The method in brief: (§2)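 Ratio of mean Ki values. Each Ki came from an individual [3H]NMS competition experiment at the given CHO-hMxR subtype, converting IC50 to Ki by Cheng-Prusoff before averaging.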

Experiment [5] concerns the target T4, Muscarinic acetylcholine receptor M5 (Homo sapiens, UniProt P08912).
T4 sequence (P08912 whole entry): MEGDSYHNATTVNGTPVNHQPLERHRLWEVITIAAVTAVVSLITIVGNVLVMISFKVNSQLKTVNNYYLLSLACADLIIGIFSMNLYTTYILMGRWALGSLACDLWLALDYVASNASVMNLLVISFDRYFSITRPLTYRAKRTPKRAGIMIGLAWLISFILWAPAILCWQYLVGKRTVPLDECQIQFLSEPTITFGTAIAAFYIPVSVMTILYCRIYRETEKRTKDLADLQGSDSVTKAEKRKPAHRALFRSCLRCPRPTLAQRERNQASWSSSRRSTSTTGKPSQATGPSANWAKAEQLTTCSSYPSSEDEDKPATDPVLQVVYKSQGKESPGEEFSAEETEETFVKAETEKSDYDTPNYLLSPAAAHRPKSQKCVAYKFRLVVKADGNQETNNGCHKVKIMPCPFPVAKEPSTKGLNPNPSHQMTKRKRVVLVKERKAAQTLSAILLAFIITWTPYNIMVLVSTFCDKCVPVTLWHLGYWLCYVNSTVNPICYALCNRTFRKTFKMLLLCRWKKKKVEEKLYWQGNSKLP
Nature of the experiment: Displacement of [3H]-NMS from human muscarinic M5 receptor expressed in CHO-K9 cells after 3 hrs by microbeta2 scintillation counting method. It counts as cell-based. A digest of the protocol: as §1

Experiment [6] has as its target T5, Muscarinic acetylcholine receptor M2 and M5 (Homo sapiens) (UniProt P08172+P08912). Nature of the experiment: Selectivity ratio of Ki for human muscarinic M5 receptor expressed in CHO-K9 cells to Ki for human muscarinic M2 receptor expressed in CHO-K9 cells. It counts as cell-based. The method in brief:
as §2

For experiment [7], the target named is Muscarinic acetylcholine receptor M3 (Homo sapiens, UniProt P20309). Nature of the experiment: Displacement of [3H]-NMS from human muscarinic M3 receptor expressed in CHO-K9 cells after 3 hrs by microbeta2 scintillation counting method. Format: cell-based. The method in brief:
as §1

Experiment [8] has as its target T6, Muscarinic acetylcholine receptors; M2 & M3 (Homo sapiens) (UniProt P20309+P08172). Nature of the experiment: Selectivity ratio of Ki for human muscarinic M3 receptor expressed in CHO-K9 cells to Ki for human muscarinic M2 receptor expressed in CHO-K9 cells. It counts as cell-based. The method in brief:
as §2

Experiment [9] concerns the target Muscarinic acetylcholine receptors; M1 & M2 (Homo sapiens) (UniProt P11229+P08172). Nature of the experiment: Selectivity ratio of Ki for human muscarinic M1 receptor expressed in CHO-K9 cells to Ki for human muscarinic M2 receptor expressed in CHO-K9 cells. Format: cell-based. A digest of the protocol:
as §2

The target in experiment [10] is T7, Muscarinic acetylcholine receptor M2 (Homo sapiens) (UniProt P08172).
T7 sequence (whole entry): T2 sequence (P08172 whole entry)
The experiment is described as follows: Antagonist activity at human muscarinic M2 receptor expressed in HEK293 cells co-expressing HA-Galphaq/i5 assessed as inhibition of carbachol-induced IP1 accumulation pre-incubated for 30 mins followed by carbachol addition and measured after 1 hr by HTRF assay. It counts as functional, cell-based. A digest of the protocol: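 HEK-293 cells transiently cotransfected (receptor plus HA-tagged Gαqi5), detached after 1 day and seeded at 10,000 cells/well for 24 h at 37 °C. Duplicates.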

Experiment [11] deals with T6, Muscarinic acetylcholine receptors; M2 & M3 (Homo sapiens). Nature of the experiment: Selectivity ratio of Ki for human muscarinic M3 receptor expressed in stable CHO-K1 cells to Ki for human muscarinic M2 receptor expressed in stable CHO-K1 cells. Format: cell-based.
Experiment [12] has as its target T5, Muscarinic acetylcholine receptor M2 and M5 (Homo sapiens). Nature of the experiment: Selectivity ratio of Ki for human muscarinic M5 receptor expressed in stable CHO-K1 cells to Ki for human muscarinic M2 receptor expressed in stable CHO-K1 cells. Format: cell-based.

Sequence of Muscarinic acetylcholine receptor M3 (P20309 whole entry): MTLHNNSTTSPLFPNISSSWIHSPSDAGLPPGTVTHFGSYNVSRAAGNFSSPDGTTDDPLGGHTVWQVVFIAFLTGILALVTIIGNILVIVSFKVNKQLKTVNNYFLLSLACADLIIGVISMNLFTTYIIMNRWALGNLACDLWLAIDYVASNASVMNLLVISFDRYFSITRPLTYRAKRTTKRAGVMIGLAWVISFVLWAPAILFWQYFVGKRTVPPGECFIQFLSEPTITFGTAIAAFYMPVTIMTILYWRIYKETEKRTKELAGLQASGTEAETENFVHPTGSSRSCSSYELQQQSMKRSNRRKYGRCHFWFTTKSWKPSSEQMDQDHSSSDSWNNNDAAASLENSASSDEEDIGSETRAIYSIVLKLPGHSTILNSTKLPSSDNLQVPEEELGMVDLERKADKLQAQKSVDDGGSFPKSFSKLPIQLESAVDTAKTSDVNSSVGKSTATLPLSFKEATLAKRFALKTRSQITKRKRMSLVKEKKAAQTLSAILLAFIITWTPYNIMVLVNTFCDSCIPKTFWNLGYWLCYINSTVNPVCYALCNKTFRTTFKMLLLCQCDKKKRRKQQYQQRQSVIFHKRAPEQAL
T6 sequence (P20309 whole entry, looked up, one chain of several): as the sequence (P20309 whole entry) above

As for `CC(=O)N[C@@H](C)C(=O)N[C@@H](C)C(=O)NCCN1CCN(CCCCC2CCN(CC(=O)N3c4ccccc4NC(=O)c4ccccc43)CC2)CC1`, the Ki – broadly, a dissociation constant, usually derived from enzyme kinetics or from competition with a known ligand – is 3.16 nM in [1]; 0.427 nM in experiment [2]; 2.45 nM in experiment [3]; 457 nM in [5]; 155 nM in experiment [7]. For the same molecule, the Ratio Ki in experiment [4] stood at 7.5; in experiment [6] it was 1100; in experiment [8], 370; in experiment [9] it was 7.5.

For `CC(=O)N[C@@H](Cc1ccc(O)cc1)C(=O)N[C@@H](CCCCN)C(=O)NCCCCC1CCN(CC(=O)N2c3ccccc3NC(=O)c3ccccc32)CC1`, the Ki in experiment [1] is 87.1 nM; in experiment [2] it was 46.8 nM; in experiment [3], 295 nM; in experiment [5] it was 708 nM; in experiment [7] it was 10000 nM. Moreover, the Ratio Ki in experiment [4] is 6.6; in experiment [6] it was 15; in experiment [8] it was 210; in experiment [9] it was 1.8.

With `CC(=O)N[C@@H](CCCNC(=N)N)C(=O)NCCCCC1CCN(CC(=O)N2c3ccccc3NC(=O)c3ccccc32)CC1`, the Ki in experiment [1] is 97.7 nM; in experiment [2], 11.2 nM; in experiment [3] it was 148 nM; in experiment [5] it was 977 nM; in experiment [7], 1480 nM. The Ratio Ki amounted to 13 in experiment [4], 86 in [6], 140 in [8] and 8.4 in experiment [9].

Turning to `N=C(N)NCCC[C@H](N)C(=O)NCCCCC1CCN(CC(=O)N2c3ccccc3NC(=O)c3ccccc32)CC1`, the inhibitory constant (Ki) in experiment [1] was 107 nM; in [2], 5.37 nM; in [3] it was 56.2 nM; in experiment [5], 2400 nM; in experiment [7], 1260 nM. The Ratio Ki came out at 9.8 in [4], 410 in [6], 260 in experiment [8] and 18 in [9].

For `CC(=O)N[C@@H](CCC(N)=O)C(=O)N[C@@H](C)C(=O)N[C@@H](CC(C)C)C(=O)NCCN1CCN(CCCCC2CCN(CC(=O)N3c4ccccc4NC(=O)c4ccccc43)CC2)CC1`, the inhibitory constant (Ki) is 2.95 nM in [1]; 0.355 nM in experiment [2]; 3.55 nM in experiment [3]; 240 nM in experiment [5]; 151 nM in experiment [7]. Also, the Ratio Ki in [4] was 11; in [6], 710; in experiment [8], 440; in [9], 8.4.

For `CC(=O)N[C@@H](C)C(=O)N[C@@H](C)C(=O)NCCCCC1CCN(CC(=O)N2c3ccccc3NC(=O)c3ccccc32)CC1`, the inhibition constant (Ki) in [1] was 302 nM; in experiment [2] it was 22.9 nM; in [3], 79.4 nM; in experiment [5] it was 1350 nM; in experiment [7], 1380 nM. For the same molecule, the Ratio Ki in experiment [4] was 3.7; in [6] it was 62; in experiment [8], 59; in experiment [9] it was 14.

Take `CC(=O)N[C@@H](Cc1ccc(O)cc1)C(=O)N[C@@H](CCCCN)C(=O)NCCN1CCN(CCCCC2CCN(CC(=O)N3c4ccccc4NC(=O)c4ccccc43)CC2)CC1`: the inhibition constant Ki is 2.14 nM in experiment [1]; 0.0794 nM in experiment [2]; 0.912 nM in experiment [3]; 141 nM in experiment [5]; 16.2 nM in experiment [7]. Also, the Ratio Ki in experiment [4] worked out at 13; in experiment [6] it was 1900; in [8] it was 220; in [9] it was 32.

For `CC(=O)N[C@@H](CCCNC(=N)N)C(=O)N[C@@H](CCCCN)C(=O)NCCCCC1CCN(CC(=O)N2c3ccccc3NC(=O)c3ccccc32)CC1`, the Ki is 95.5 nM in experiment [1]; 12 nM in experiment [2]; 257 nM in experiment [3]; 501 nM in experiment [5]; 5500 nM in experiment [7]. For the same molecule, the Ratio Ki in [4] came to 17; in [6], 39; in experiment [8], 400; in [9], 6.5.

For `CN1[C@@H]2CC[C@H]1C[C@@H](OC(=O)C(CO)c1ccccc1)C2` (some centres undefined), the inhibition entry in experiment [10] is “Dose-dependent effect”.

With `CC(=O)N[C@@H](CCCCN)C(=O)N[C@@H](Cc1ccc(O)cc1)C(=O)NCCN1CCN(CCCCC2CCN(CC(=O)N3c4ccccc4NC(=O)c4ccccc43)CC2)CC1`, the Ki in experiment [1] is 1.41 nM; in experiment [2], 0.0794 nM; in experiment [3], 1.12 nM; in experiment [5] it was 70.8 nM; in [7], 27.5 nM. Besides, the Ratio Ki stood at 12 in experiment [4], 780 in experiment [6], 260 in [8] and 14 in [9].

Regarding `CCCN(CCC)CC1CCCCN1CCNC(=O)N1c2ccccc2C(=O)Nc2cccnc21` (centres undefined), the values for the Ratio Ki in experiment [11] and in [12] were 11 and 89, respectively.
